Consider 11 compounds from PMC4191588 (Journal of Medicinal Chemistry, 2014).

One data set relates to small panel of DUBs. Particulars: cited from earlier work.
Another data set concerns Ub-PCNA in H1299 cells. Description: Western blot of monoubiquitinated PCNA. The data set is classed as cell-based, human. The settings on record: 4 hr; for change in Ub-PCNA (in words): H1299 cells, 1, 5, and 25 µM; for lowest concentration at which an increase in Ub-PCNA was observed: H1299 cells. For orientation: In western blotting, separated proteins are transferred to a membrane and probed.

For the next data set, the system named is 451 kinases. The settings on record: cited from earlier work.
A further data set relates to H1299 cells. Description: Colony formation assay in H1299 cells. It is filed as cell-based, human. The settings on record: for effect on cell survival (in words) / reduction of colony formation: H1299 cells, 5 μM, 7 days; for reduction of colony formation: relative to DMSO.
The target of another data set is USP1/UAF1 (Homo sapiens, UniProt O94782). The data set is described as follows: USP1/UAF1 quantitative high-throughput screening. The data set is classed as biochemical.
Sequence of USP1/UAF1 (O94782 whole entry): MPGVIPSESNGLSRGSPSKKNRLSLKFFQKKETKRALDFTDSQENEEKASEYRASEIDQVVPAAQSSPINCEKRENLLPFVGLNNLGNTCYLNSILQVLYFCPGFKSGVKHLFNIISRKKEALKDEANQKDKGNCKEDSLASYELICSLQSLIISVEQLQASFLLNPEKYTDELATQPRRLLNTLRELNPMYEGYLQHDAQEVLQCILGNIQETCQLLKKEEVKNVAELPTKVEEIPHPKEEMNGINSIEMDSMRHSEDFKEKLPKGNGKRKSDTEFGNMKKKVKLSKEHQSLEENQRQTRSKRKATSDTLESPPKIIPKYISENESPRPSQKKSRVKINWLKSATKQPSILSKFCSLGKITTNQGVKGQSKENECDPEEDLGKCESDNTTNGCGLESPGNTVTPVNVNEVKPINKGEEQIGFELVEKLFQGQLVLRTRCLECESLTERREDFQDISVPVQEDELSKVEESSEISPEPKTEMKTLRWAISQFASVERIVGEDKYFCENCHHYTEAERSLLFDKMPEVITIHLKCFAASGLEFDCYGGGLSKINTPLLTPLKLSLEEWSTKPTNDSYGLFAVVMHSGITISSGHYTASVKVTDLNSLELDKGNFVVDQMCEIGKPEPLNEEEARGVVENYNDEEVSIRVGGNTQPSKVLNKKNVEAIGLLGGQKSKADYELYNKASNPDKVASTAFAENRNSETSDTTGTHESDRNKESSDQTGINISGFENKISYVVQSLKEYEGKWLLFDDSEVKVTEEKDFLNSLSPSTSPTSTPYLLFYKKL
Sequence of USP1/UAF1 (Q8TAF3 whole entry partner): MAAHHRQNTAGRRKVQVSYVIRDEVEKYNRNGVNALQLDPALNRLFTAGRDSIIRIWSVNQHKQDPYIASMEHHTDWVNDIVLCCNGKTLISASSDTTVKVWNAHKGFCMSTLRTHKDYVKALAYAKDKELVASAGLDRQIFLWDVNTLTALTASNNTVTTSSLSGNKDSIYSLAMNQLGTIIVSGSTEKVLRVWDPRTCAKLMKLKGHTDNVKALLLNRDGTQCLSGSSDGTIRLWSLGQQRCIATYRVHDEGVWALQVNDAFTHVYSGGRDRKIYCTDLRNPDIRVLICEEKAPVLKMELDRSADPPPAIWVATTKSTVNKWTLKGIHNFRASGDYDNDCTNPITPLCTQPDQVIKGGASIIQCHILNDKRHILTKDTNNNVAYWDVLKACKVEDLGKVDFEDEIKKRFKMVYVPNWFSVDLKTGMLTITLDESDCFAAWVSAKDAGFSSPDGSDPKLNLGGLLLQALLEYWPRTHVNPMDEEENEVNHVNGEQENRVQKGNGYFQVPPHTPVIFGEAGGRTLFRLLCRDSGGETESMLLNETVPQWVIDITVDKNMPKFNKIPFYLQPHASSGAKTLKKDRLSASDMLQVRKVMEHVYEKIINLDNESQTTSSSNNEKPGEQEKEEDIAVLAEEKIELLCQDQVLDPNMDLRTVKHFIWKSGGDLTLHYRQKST
In another data set the test system is Ca^2+ channel. Description: CEREP LeadProfilingScreen2 radioligand binding. The settings on record: 10 μM, duplicate. The gist of the method:
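Test compound run at 10 μM in a commercial lead-profiling panel of 80 GPCRs, ion channels and transporters.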

The next data set can be described thus: Mouse plasma stability. It is filed as in vitro ADME.
Data set [1] is described as follows: Aqueous chemical stability. The data set is classed as physicochemical. Particulars: aqueous solution at room temperature.
Data set [2] can be described thus: Preliminary in vivo PK studies.
The test system of another data set is Caco-2. Description: Caco-2 permeability. The data set is classed as in vitro ADME. In general terms: Passage across Caco-2 layers is used to estimate intestinal permeability.

Each structure is given as a SMILES string.

Turning to `FC(F)(F)c1ccccc1-c1nc(NCc2cccs2)c2ccccc2n1` [Compound 1, N-(Thiophen-2-ylmethyl)-2-(2-(trifluoromethyl)phenyl)quinazolin-4-amine], the “activity against a small panel of DUBs” value in the data set with small panel of DUBs is “no significant activity”. Moreover, the “change in Ub-PCNA (in words)” value in the data set on Ub-PCNA in H1299 cells is on record as “dose-dependent increase in Ub-PCNA”. Besides, the “appreciable inhibition among 451 kinases” value in the data set with 451 kinases is listed as “only one of 451 kinases”. Moreover, the “effect on cell survival (in words)” value with H1299 cells is listed as “minimal”.
As to `FC(F)(F)c1cccc(-c2nc(NCc3ccc(-c4cccnc4)cc3)c3ccccc3n2)c1` [Compound 22], at USP1/UAF1, the “activity toward USP1/UAF1 (in words)” value was “inactivity”.
`FC(F)(F)c1ccc(-c2nc(NCc3ccc(-c4cccnc4)cc3)c3ccccc3n2)cc1` [Compound 23]: the “activity toward USP1/UAF1 (in words)” value at USP1/UAF1 is “inactivity”.
Turning to `CC(C)c1ccccc1-c1nc(NCc2ccc(-c3cccnc3)cc2)c2occc2n1` [Compound 48, 2-(2-Isopropylphenyl)-N-(4-(pyridin-3-yl)benzyl)furo[3,2-d]pyrimidin-4-amine], the “reduction of colony formation” value with H1299 cells was “greater than 70%”.
Same read-out and setting: the entry for `COc1cnc(-c2ccccc2C(C)C)nc1NCc1ccc(-c2cccnc2)cc1` [Compound 49, 2-(2-Isopropylphenyl)-5-methoxy-N-(4-(pyridin-3-yl)benzyl)pyrimidin-4-amine] is “greater than 70%”.
As for `Cc1cnc(-c2ccccc2C(C)C)nc1NCC1CCN(C)CC1` [Compound 58], at USP1/UAF1, the “activity toward USP1/UAF1 (in words)” value was “complete loss of activity”.
Turning to `Cc1cnc(-c2ccccc2C(C)C)nc1NCC1CCN(c2cccnc2)CC1` [Compound 64, 2-(2-Isopropylphenyl)-5-methyl-N-((1-(pyridin-3-yl)piperidin-4-yl)methyl)pyrimidin-4-amine], in the data set with Ub-PCNA in H1299 cells, the “change in Ub-PCNA (in words)” value was “dose-dependent increase in Ub-PCNA” and the “lowest concentration at which an increase in Ub-PCNA was observed” value is 1 µM. Besides, the “reduction of colony formation” value with H1299 cells is recorded as “greater than 70%”.
For the compound `Cc1cnc(-c2ccccc2C(C)C)nc1NCc1ccc(-n2ccnc2)cc1` [Compound 69, N-(4-(1H-Imidazol-1-yl)benzyl)-2-(2-isopropylphenyl)-5-methylpyrimidin-4-amine], in the data set with H1299 cells, the “reduction of colony formation” value is reported as “greater than 70%”.
`Cc1cnc(-c2ccccc2C(C)C)nc1NCc1ccc(-n2ccnn2)cc1` [Compound 70, N-(4-(1H-1,2,3-Triazol-1-yl)benzyl)-5-methyl-2-(2-isopropylphenyl)pyrimidin-4-amine]: the “inhibition of Ca^2+ channel” value in the data set on Ca^2+ channel was over 50%. Moreover, in the data set on Ub-PCNA in H1299 cells, the “change in Ub-PCNA (in words)” value was “dose-dependent increase in Ub-PCNA” and the “lowest concentration at which an increase in Ub-PCNA was observed” value stood at 1 µM. The “stability in mouse plasma (in words)” value in the data set “Mouse plasma stability” was “stable”. In addition, the “stability in PBS buffer, assay buffer, pH 2, pH 9 (in words)” value in data set [1] is reported as “stable”. The clearance in [2] is over 70 mL/min/kg. Also, in the data set on Caco-2, the “Caco-2 (A→B) Papp” value is 22.98 10^–6 cm/s. Moreover, in the data set with H1299 cells, the “reduction of colony formation” value was “greater than 70%”.
`Cc1cnc(-c2ccccc2C2COC2)nc1NCc1ccc(-c2cccnc2)cc1` [Compound 72, 5-methyl-2-(2-(oxetan-3-yl)phenyl)-N-(4-(pyridin-3-yl)benzyl)pyrimidin-4-amine]: the “activity toward USP1/UAF1 (in words)” value at USP1/UAF1 was “lost all activity”.
With `Cc1cnc(-c2ccccc2C2COC2)nc1NCc1ccc(-n2ccnn2)cc1` [Compound 77, N-(4-(1H-1,2,3-Triazol-1-yl)benzyl)-5-methyl-2-(2-(oxetan-3-yl)phenyl)pyrimidin-4-amine], the “activity toward USP1/UAF1 (in words)” value at USP1/UAF1 is reported as “lost all activity”. In addition, in the data set with H1299 cells, the “effect on cell survival (in words)” value is listed as “no effect”. Further, in the data set with H1299 cells (Homo sapiens, NCI-H1299, read-out: EC50 cell survival (colony formation)), the EC50 is over 25 µM.

In general, clearance refers to the volume of plasma or blood freed of the substance per unit of time. For orientation: EC50 means the concentration giving half of the maximal effect.
